The term ED50 denotes the dose at which the effect has come halfway, by size or by number of responders.

Data on 14 molecules can be found in ChEMBL document CHEMBL3244123, “Isoquinolines. 5. Synthesis and antiarrhythmic activity of benzylisoquinoline derivatives” (J Med Chem, 1977).

Data set [1] concerns Mus musculus. Put plainly: Toxicity in Swiss albino mouse assessed as convulsions at 100 mg/kg, sc measured up to 20 mins. Further details: dose 100 mg/kg, route subcutaneous. To be noted: in vivo. The data set is classed as organism-based. The essentials:
(§1)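 Female Swiss albino mice, ten per dose, were given drug in 0.9% saline sc and watched for 20 min before chloroform challenge. Ataxia, convulsions, loss of righting reflex and death were each reported as number of animals affected of ten.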

Data set [2] relates to Mus musculus. The data set can be described thus: Toxicity in Swiss albino mouse assessed as loss of righting reflex at 100 mg/kg, sc measured up to 20 mins. The arrangement: dose 100 mg/kg, route subcutaneous. Conditions: in vivo. Format: organism-based. The essentials: as §1
The test system of data set [3] is Mus musculus. Put plainly: Toxicity in Swiss albino mouse assessed as mortality at 100 mg/kg, sc measured up to 20 mins. The arrangement: dose 100 mg/kg, route subcutaneous. Format: organism-based. Conditions: in vivo. The essentials: as §1
For data set [4], the system named is Mus musculus. Put plainly: Toxicity in Swiss albino mouse assessed as ataxia at 100 mg/kg, sc measured up to 20 mins. Conditions: in vivo. The data set is classed as organism-based. Further details: dose 100 mg/kg, route subcutaneous. The essentials:
as §1

In data set [5] the test system is Canis familiaris. The data set can be described thus: Antiarrhythmic activity in beagle dog myocardial infarction model assessed as ventricular ectopic beats at 0.5 mg/kg/min, iv administered as infusion (reference value: 84 to 98 %). The data set is classed as functional, Canis lupus familiaris, Heart. The method, boiled down:
(§2)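 Drug infused iv via a fore limb vein at 0.5 mg/kg/min (as base, in 0.9% saline, pH 6–7) until clearing (ventricular ectopic activity ≤5% for a consecutive 5 min); EKG and vital signs monitored during and after infusion.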

Data set [6] relates to Canis familiaris. Put plainly: Antiarrhythmic activity in beagle dog myocardial infarction model assessed as concentration required for reduction in ventricular ectopic activity to 5% or less for a consecutive 5 min compound administered iv as infusion. Format: functional, Canis lupus familiaris, Heart. The essentials:
as §2

Data set [7] relates to Canis familiaris. Put plainly: Antiarrhythmic activity in beagle dog myocardial infarction model assessed as mean arterial blood pressure at 0.5 mg/kg/min, iv administered as infusion (reference value: 80 to 115 mmHg).
Data set [8] has as its system Mus musculus. The data set can be described thus: Antiarrhythmic activity in Swiss albino mouse assessed as protection against chloroform-induced ventricular fibrillation at 100 mg/kg, sc administered 20 mins prior to challenge. The arrangement: dose 100 mg/kg. Conditions: Heart. Format: functional, organism-based. The essentials: (§3)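 Female Swiss albino mice, groups of ten, received drug in 0.9% saline sc at 100 mg/kg; dose raised to 200 mg/kg when neither protection nor toxicity appeared. After 20 min, mice were exposed to chloroform vapour. Absence of ventricular fibrillation counted as protection, reported as number protected of ten.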

The subject of data set [9] is Mus musculus. The data set can be described thus: Toxicity in Swiss albino mouse assessed as ataxia at 200 mg/kg, sc measured up to 20 mins. The data set is classed as organism-based. The arrangement: dose 200 mg/kg, route subcutaneous. Conditions: in vivo. The method, boiled down:
as §1

In data set [10] the test system is Mus musculus. Put plainly: Toxicity in Swiss albino mouse assessed as convulsions at 200 mg/kg, sc measured up to 20 mins. The arrangement: dose 200 mg/kg, route subcutaneous. To be noted: in vivo. Format: organism-based. The method, boiled down: as §1
Data set [11] has as its system Mus musculus. Put plainly: Toxicity in Swiss albino mouse assessed as loss of righting reflex at 200 mg/kg, sc measured up to 20 mins. The arrangement: dose 200 mg/kg, route subcutaneous. The data set is classed as organism-based. To be noted: in vivo. The essentials: as §1
For data set [12], the system named is Mus musculus. Put plainly: Toxicity in Swiss albino mouse assessed as mortality at 200 mg/kg, sc measured up to 20 mins. Conditions: in vivo. The arrangement: dose 200 mg/kg, route subcutaneous. The data set is classed as organism-based. The essentials:
as §1

Data set [13] has as its system Mus musculus. Put plainly: Antiarrhythmic activity in Swiss albino mouse assessed as protection against chloroform-induced ventricular fibrillation at 47 mg/kg, sc administered 20 mins prior to challenge. Further details: dose 47 mg/kg. The data set is classed as functional, organism-based. Conditions: Heart. The essentials:
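Female Swiss albino mice, ten per dose, received drug in 0.9% saline sc at one of three log-spaced doses. After 20 min, mice were exposed to chloroform vapour. Mice without ventricular fibrillation were scored protected, reported as number protected of ten.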

Data set [14] deals with Mus musculus. The data set can be described thus: Toxicity in Swiss albino mouse assessed as ataxia at 47 mg/kg, sc measured up to 20 mins. The data set is classed as organism-based. The arrangement: dose 47 mg/kg, route subcutaneous. Conditions: in vivo. The method, boiled down:
as §1

Data set [15] concerns Mus musculus. The data set can be described thus: Toxicity in Swiss albino mouse assessed as loss of righting reflex at 47 mg/kg, sc measured up to 20 mins. Further details: dose 47 mg/kg, route subcutaneous. To be noted: in vivo. Format: organism-based. The method, boiled down: as §1
Data set [16] concerns Mus musculus. Put plainly: Antiarrhythmic activity in Swiss albino mouse assessed as protection against chloroform-induced ventricular fibrillation at 200 mg/kg, sc administered 20 mins prior to challenge. Format: functional, organism-based. Further details: dose 200 mg/kg. To be noted: Heart. The essentials: as §3
Data set [17] relates to Canis familiaris. Put plainly: Antiarrhythmic activity in beagle dog myocardial infarction model assessed as ventricular rate at 0.5 mg/kg/min, iv administered as infusion (reference value: 126 to 221 bpm). The data set is classed as functional, Canis lupus familiaris, Heart. The method, boiled down:
as §2

The subject of data set [18] is Canis familiaris. Put plainly: Toxicity in beagle dog myocardial infarction model assessed as head tremors compound administered iv as infusion. Conditions: in vivo. Format: organism-based, Canis lupus familiaris. The method, boiled down:
as §2

The subject of data set [19] is Canis familiaris. The data set can be described thus: Toxicity in beagle dog myocardial infarction model assessed as convulsions compound administered iv as infusion. The data set is classed as organism-based, Canis lupus familiaris. To be noted: in vivo. The method, boiled down: as §2
The subject of data set [20] is Mus musculus. Put plainly: Antiarrhythmic activity in sc dosed Swiss albino mouse assessed as protection against chloroform-induced ventricular fibrillation compound administered 20 mins prior to challenge. Conditions: Heart. The data set is classed as functional. The method, boiled down: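 Female Swiss albino mice, ten per dose, given drug sc in 0.9% saline; screen at 100 mg/kg (raised to 200 mg/kg if neither protection nor toxicity), observed 20 min for toxicity, then exposed to chloroform vapour; absence of ventricular fibrillation counted as protection. Full tests used three log-spaced doses; ED50 with 95% Fieller limits by Berkson minimum logit χ² analysis.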

Data set [21] relates to Mus musculus. Put plainly: Toxicity in Swiss albino mouse assessed as ataxia at 138 mg/kg, sc measured up to 20 mins. To be noted: in vivo. Further details: dose 138 mg/kg, route subcutaneous. Format: organism-based. The essentials:
as §1

Data set [22] relates to Mus musculus. Put plainly: Toxicity in Swiss albino mouse assessed as convulsions at 138 mg/kg, sc measured up to 20 mins. The arrangement: dose 138 mg/kg, route subcutaneous. Format: organism-based. Conditions: in vivo. The essentials: as §1
Data set [23] relates to Mus musculus. Put plainly: Toxicity in Swiss albino mouse assessed as loss of righting reflex at 138 mg/kg, sc measured up to 20 mins. Format: organism-based. Further details: dose 138 mg/kg, route subcutaneous. Conditions: in vivo. The method, boiled down: as §1
In data set [24] the test system is Mus musculus. Put plainly: Toxicity in Swiss albino mouse assessed as mortality at 138 mg/kg, sc measured up to 20 mins. Conditions: in vivo. The arrangement: dose 138 mg/kg, route subcutaneous. The data set is classed as organism-based. The method, boiled down: as §1

Calls of active or inactive are those of the source. The rule behind the calls is not given here.

Turning to `COc1ccc(Cc2nccc3cc(OC)c(OC)cc23)cc1OC` [PAPAVERINE], the Activity entry in the data set on Mus musculus [1], with Mus musculus [2] and in the data set with Mus musculus [3] was “Non-toxic” throughout.

As for `CCNCC(=O)Nc1c(Cc2nccc3ccccc23)ccc(OC)c1OC`, the Activity result in the data set with Mus musculus [4] is “Non-toxic”; in the data set on Mus musculus [1] it was “Non-toxic”; in the data set with Mus musculus [2] it was “Non-toxic”; in the data set with Mus musculus [3], “Non-toxic”; with Canis familiaris [5] it was 0%; with Canis familiaris [6], 10 mg/kg. Further, in the data set on Canis familiaris [7], the Activity is listed as 85%.

For `CCN(CC)CC(=O)Nc1c(C)cccc1C` [LIDOCAINE], the result in the data set on Mus musculus [8] was Active. Further, the Activity entry in the data set on Mus musculus [4] is “Toxic”; in the data set on Mus musculus [1], “Toxic”; with Mus musculus [2], “Toxic”; in the data set on Mus musculus [3], “Non-toxic”.

Consider `CCN(CC)CC(=O)Nc1cc(OC)ccc1C.Cl`, for which the Activity entry with Mus musculus [9], with Mus musculus [10], in the data set with Mus musculus [11] and with Mus musculus [12] was “Non-toxic” in each case.

With `CCN(CC)CC(=O)Nc1cc(OC)c(OC)cc1C.Cl`, the result in the data set on Mus musculus [8] was inactive. The Activity entry in the data set with Mus musculus [4], in the data set with Mus musculus [1], with Mus musculus [2], with Mus musculus [3], in the data set on Mus musculus [9] and in the data set with Mus musculus [10] was “Non-toxic” in each case. In addition, the Activity result with Mus musculus [11] and in the data set on Mus musculus [12] was “Non-toxic” each time.

For the molecule `COc1ccc(CC2c3cc(OC)c(OC)cc3CCN2C)cc1OC` (racemic) [LAUDANOSINE], the outcome in the data set on Mus musculus [8] and in the data set with Mus musculus [13] was inactive. Besides, the Activity entry is “Toxic” with Mus musculus [4]; “Toxic” with Mus musculus [1]; “Non-toxic” in the data set on Mus musculus [2]; “Toxic” in the data set on Mus musculus [3]; “Non-toxic” with Mus musculus [14]; “Non-toxic” in the data set with Mus musculus [15].

Consider `COc1ccc(Cc2nccc3ccccc23)c(NC(=O)CN)c1OC`, for which the Activity result in the data set on Mus musculus [4], with Mus musculus [1], in the data set with Mus musculus [2] and in the data set on Mus musculus [3] was “Non-toxic” each time.

Turning to `CCNCC(=O)Nc1cc(OC)c(OC)cc1Cc1nccc2cc(OC)c(OC)cc12`, the Activity result in the data set on Mus musculus [1], in the data set with Mus musculus [2] and in the data set with Mus musculus [3] was “Non-toxic” throughout.

Consider `CCN(CC)CC(=O)Nc1cc(OC)ccc1Cc1nccc2ccccc12`, for which the result in the data set with Mus musculus [8] and with Mus musculus [16] was inactive. Moreover, the Activity result in the data set on Mus musculus [4], in the data set with Mus musculus [1], in the data set on Mus musculus [2], with Mus musculus [3], in the data set with Mus musculus [9] and with Mus musculus [10] was “Non-toxic” in each case. Further, the Activity result with Mus musculus [11] and with Mus musculus [12] was “Non-toxic” in each case.

On to `CCN(CC)CC(=O)Nc1c(Cc2nccc3ccccc23)ccc(OC)c1OC`, for which the Activity entry was “Non-toxic” in the data set with Mus musculus [4]; “Non-toxic” in the data set on Mus musculus [1]; “Non-toxic” in the data set with Mus musculus [2]; “Non-toxic” with Mus musculus [3]; 0% in the data set with Canis familiaris [5]; 135% with Canis familiaris [17]. Also, the Activity came to 46.5 mg/kg in the data set with Canis familiaris [6], 6.25 mg/kg in the data set with Canis familiaris [18], 15.75 mg/kg in the data set on Canis familiaris [19] and 90% in the data set with Canis familiaris [7].

For the molecule `CCN(CC)CC(=O)Nc1cc(OC)c(OC)cc1Cc1nccc2ccccc12`, the Activity entry in the data set on Mus musculus [1], with Mus musculus [2] and in the data set with Mus musculus [3] was “Non-toxic” throughout.

As to `COc1ccc(Cc2nccc3ccccc23)c(NC(=O)C(C)N)c1OC` (centres undefined), the Activity result with Mus musculus [4], with Mus musculus [1], in the data set on Mus musculus [2] and in the data set with Mus musculus [3] was “Non-toxic” each time.

With `CCN(CC)CC(=O)Nc1cc(OC)c(OC)cc1Cc1nccc2cc(OC)c(OC)cc12`, the Activity entry with Mus musculus [4], in the data set with Mus musculus [1], in the data set with Mus musculus [2] and in the data set with Mus musculus [3] was “Non-toxic” each time.

Turning to `CCN(CC)CC(=O)Nc1c(CC2c3ccccc3CCN2C)ccc(OC)c1OC.Cl` (centres undefined), the ED50 in the data set on Mus musculus [20] was 147 mg/kg. Also, the Activity entry in the data set on Mus musculus [21], in the data set with Mus musculus [22], in the data set with Mus musculus [23] and in the data set on Mus musculus [24] was “Non-toxic” throughout.
